Laboratory results: ChEMBL document CHEMBL3813595, “Discovery of novel 5,6,7,8-tetrahydro[1,2,4]triazolo[4,3-a]pyridine derivatives as γ-secretase modulators (Part 2)” (Bioorg Med Chem, 2016)

What was measured:
[1] = Lipophilicity, logD of compound at pH 7.4 by retention time-based reverse phase chromatographic analysis; type: physicochemical; conditions: buffer
[2] = system: Cortex; experiment: Drug uptake in APP-transgenic Tg2576 mouse cortex at 3 to 6 mg/kg, po administered as single dose after 18 hrs by LC/MS/MS analysis; type: ADME, organism-based; conditions: in vivo, BLD = below limit of detection
[3] = Drug uptake in C57BL/6J mouse plasma at 6 mg/kg, po after 3 hrs by LC/MS/MS analysis; type: ADME, organism-based
Procedure, shortened: (§1)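 Male C57BL/6J mice, 9 weeks old, fed, n = 3, given a single oral dose of 6 mg/kg in 0.5% methylcellulose. Plasma and cortex collected at 3 h. Cortex homogenized in saline. Samples deproteinized with MeCN containing an internal standard, then diluted in ammonium formate/acetonitrile with 0.2% formic acid for analysis.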

[4] = Drug uptake in C57BL/6J mouse cortex at 6 mg/kg, po after 3 hrs by LC/MS/MS analysis; type: ADME, organism-based; conditions: read-out: Drug uptake; procedure, shortened: as §1
[5] = system: Cortex; experiment: Drug uptake in APP-transgenic Tg2576 mouse cortex at 3 to 6 mg/kg, po administered as multiple dose by LC/MS/MS analysis; type: ADME, organism-based; conditions: in vivo
[6] = system: Plasma; experiment: Drug uptake in APP-transgenic Tg2576 mouse plasma at 3 to 6 mg/kg, po administered as multiple dose by LC/MS/MS analysis; type: ADME, organism-based; conditions: in vivo

| chromatographic logD [1] | Compound | also measured |
| --- | --- | --- |
| 2.2 | COc1cc(-c2nnc3n2CCCC32OCc3ccccc3N(CC(F)(F)F)C2=O)ccc1-c1cnc(C)o1 (configuration not stated) |  |
| 3.7 | COc1cc(-c2nnc3n2CCCC3(c2ccc(Cl)c(Cl)c2)C(C)(C)O)ccc1-c1cnc(C)o1 (configuration not stated) |  |
| 2.3 | COc1cc(-c2nnc3n2CCCC3(Cc2ccc(F)c(F)c2)C(N)=O)ccc1-c1cnc(C)o1 (configuration not stated) |  |
| 2.8 | COc1cc(-c2nnc3n2CCCC32OCc3c(Cl)cccc3N(CC(F)(F)F)C2=O)ccc1-c1cnc(C)o1 (configuration not stated) |  |
| 2.4 | COc1cc(-c2nnc3n2CCCC32Cc3ccccc3N(CC(F)(F)F)C2=O)ccc1-c1cnc(C)o1 (configuration not stated) |  |
| 3.2 | COc1cc(-c2nnc3n2CCC[C@@]3(Oc2cc(F)c(F)c(F)c2)C(C)(C)O)ccc1-c1cnc(C)o1 |  |
| 3 | COc1cc(-c2nnc3n2CCCC3(Cc2ccc(F)c(F)c2)C(=O)NCC(F)(F)F)ccc1-c1cnc(C)o1 (configuration not stated) |  |
| 2.8 | COc1cc(-c2nnc3n2CCCC3(Oc2ccc(F)c(F)c2)C(C)(C)O)ccc1-c1cnc(C)o1 (configuration not stated) |  |
| 3.7 | COc1cc(-c2nnc3n2CCCC3(OC)c2ccc(Cl)c(Cl)c2)ccc1-c1cnc(C)o1 (configuration not stated) |  |
| 3.2 | COc1cc(-c2nnc3n2CCC[C@]3(Oc2cc(F)c(F)c(F)c2)C(C)(C)O)ccc1-c1cnc(C)o1 | Drug uptake [2]: BLD; concentration at 3 h [3]: 3.31 µg/mL; concentration at 3 h [4]: 677 ng/g; Drug uptake [5]: Not Active; Drug uptake [6]: Not Active |
| 3 | COc1cc(-c2nnc3n2CCCC3(Cc2ccc(F)c(F)c2)C(C)(C)O)ccc1-c1cnc(C)o1 (configuration not stated) |  |
| 2.9 | COc1cc(-c2nnc3n2CCCC3(O)c2ccc(Cl)c(Cl)c2)ccc1-c1cnc(C)o1 (configuration not stated) |  |
| 2.6 | COc1cc(-c2nnc3n2CCCC3(Cc2ccc(F)c(F)c2)C(C)=O)ccc1-c1cnc(C)o1 (configuration not stated) |  |
| 3.2 | COc1cc(-c2nnc3n2CCCC3(Oc2cc(F)c(F)c(F)c2)C(C)(C)O)ccc1-c1cnc(C)o1 (configuration not stated) |  |
| 3.2 | COc1cc(-c2nnc3n2CCCC3(CNC(C)=O)c2ccc(Cl)c(Cl)c2)ccc1-c1cnc(C)o1 (configuration not stated) |  |
| 2.9 | COc1cc(-c2nnc3n2CCCC32OCc3c(cccc3C(F)(F)F)N(CC(F)(F)F)C2=O)ccc1-c1cnc(C)o1 (configuration not stated) |  |
| 2.9 | COc1cc(-c2nnc3n2CCCC3(Cc2ccc(F)c(F)c2)C(=O)N(C)CC(F)(F)F)ccc1-c1cnc(C)o1 (configuration not stated) |  |
| 2.5 | COc1cc(-c2nnc3n2CCCC32COc3ccccc3N(CC(F)(F)F)C2=O)ccc1-c1cnc(C)o1 (configuration not stated) |  |
| 3.1 | COc1cc(-c2nnc3n2CCCC3(CN)c2ccc(Cl)c(Cl)c2)ccc1-c1cnc(C)o1 (configuration not stated) |  |
| 2.2 | COc1cc(-c2nnc3n2CCCC32C(=O)N(CC(F)(F)F)c3ccccc32)ccc1-c1cnc(C)o1 (configuration not stated) |  |
| 2.5 | COc1cc(-c2nnc3n2CCCC3(CO)Cc2ccc(F)c(F)c2)ccc1-c1cnc(C)o1 (configuration not stated) |  |
| 2.9 | COc1cc(-c2nnc3n2CCCC3(c2ccc(F)c(F)c2)C(C)(C)O)ccc1-c1cnc(C)o1 (configuration not stated) |  |
